This note sets out measurements from ChEMBL document CHEMBL4414577, “Discovery of Pyrrolo[2,3-b]pyridine (1,7-Dideazapurine) Nucleoside Analogues as Anti-Trypanosoma cruzi Agents” (J Med Chem, 2019).

Activity calls are given as the source filed them. No cut-off for these calls is given here.

A short description of series [1]: Drug metabolism in mouse liver microsomes assessed as CYP450-mediated metabolism by measuring parent compound remaining at 5 uM measured immediately in presence of NADPH by UPLC-MS analysis. Format: ADME. The note with it: read-out: Stability. The method, boiled down: (§1)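 Compound incubated with male mouse, rat, dog or pooled human S9 fractions, with NADPH (phase I) or […], sampled at 0, 15, 30 and 60 min. Read-out is percent parent remaining. Two independent experiments of two biological replicates; diclofenac and fluconazole used as assay controls.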

The nature of series [2]: Drug metabolism in mouse liver microsomes assessed as UGT-mediated metabolism by measuring compound remaining at 5 uM incubated for 15 mins in presence of UDPGA by UPLC-MS analysis. Format: ADME. The conditions noted are these: read-out: Stability. The method, boiled down:
as §1

The nature of series [3]: Drug metabolism in mouse liver microsomes assessed as UGT-mediated metabolism by measuring compound remaining at 5 uM incubated for 60 mins in presence of UDPGA by UPLC-MS analysis. Format: ADME. The conditions noted are these: read-out: Stability. The essentials:
as §1
A general note: Liver microsomes are a subcellular fraction often used to study metabolism.

Series [4] in a line: Drug metabolism in rat liver microsomes assessed as CYP450-mediated metabolism by measuring parent compound remaining at 5 uM measured immediately in presence of NADPH by UPLC-MS analysis. The conditions noted are these: read-out: Stability. Format: ADME. The method, boiled down: as §1
The nature of series [5]: Drug metabolism in rat liver microsomes assessed as UGT-mediated metabolism by measuring compound remaining at 5 uM incubated for 15 mins in presence of UDPGA by UPLC-MS analysis. Format: ADME. The note with it: read-out: Stability. The method, boiled down: as §1
A short description of series [6]: Drug metabolism in rat liver microsomes assessed as UGT-mediated metabolism by measuring compound remaining at 5 uM incubated for 60 mins in presence of UDPGA by UPLC-MS analysis. The conditions noted are these: read-out: Stability. Format: ADME. The essentials: as §1
A short description of series [7]: Drug metabolism in dog liver microsomes assessed as CYP450-mediated metabolism by measuring parent compound remaining at 5 uM measured immediately in presence of NADPH by UPLC-MS analysis. Format: ADME, Canis lupus familiaris. The note with it: read-out: Stability. The essentials:
as §1

A short description of series [8]: Drug metabolism in dog liver microsomes assessed as CYP450-mediated metabolism by measuring parent compound remaining at 5 uM incubated for 30 mins in presence of NADPH by UPLC-MS analysis. The note with it: read-out: Stability. Format: ADME, Canis lupus familiaris. The method, boiled down:
as §1

Series [9] deals with T1, Cytochrome P450 (Homo sapiens, UniProt P04798+P05177+P05181+P08684+P10632+P10635+P11509+P11712+P13584+P20813+P20815+P20853+P24462+P24903+P33260+P33261+P51589+P78329+P98187+Q02928+Q08477+Q16678+Q16696+Q5TCH4+Q6VVX0+Q7Z449+Q8TAV3+Q96SQ9+Q9HB55). Description: Drug metabolism in human liver S9 fraction assessed as CYP450-mediated metabolism by measuring parent compound remaining at 5 uM measured immediately in presence of NADPH by UPLC-MS analysis. Format: ADME, subcellular. The conditions noted are these: read-out: Stability. The method, boiled down: as §1

Series [10] has as its target T1, Cytochrome P450. Briefly: Drug metabolism in human liver S9 fraction assessed as CYP450-mediated metabolism by measuring parent compound remaining at 5 uM incubated for 15 mins in presence of NADPH by UPLC-MS analysis. Format: ADME, subcellular. The conditions noted are these: read-out: Stability. The method, boiled down:
as §1

Series [11] deals with T2, UDP-glucuronosyltransferases (UGTs) (Homo sapiens, UniProt O60656+O75310+O75795+P06133+P0DTE4+P0DTE5+P16662+P19224+P22309+P22310+P35503+P35504+P36537+P54855+Q6UWM9+Q9BY64+Q9HAW7+Q9HAW8+Q9HAW9). Briefly: Drug metabolism in human liver S9 fraction assessed as UGT-mediated metabolism by measuring compound remaining at 5 uM incubated for 30 mins in presence of UDPGA by UPLC-MS analysis. The note with it: read-out: Stability. Format: ADME, subcellular. The method, boiled down: as §1

In series [12] the target is T2, UDP-glucuronosyltransferases (UGTs). Briefly: Drug metabolism in human liver S9 fraction assessed as UGT-mediated metabolism by measuring compound remaining at 5 uM incubated for 60 mins in presence of UDPGA by UPLC-MS analysis. Format: ADME, subcellular. The conditions noted are these: read-out: Stability. The essentials: as §1
The test system of series [13] is Trypanosoma cruzi. Briefly: In vivo antitrypanosomal activity against Trypanosoma cruzi Y trypomastigotes infected in Swiss mouse assessed as reduction in parasitemia at 25 mg/kg, po administered twice daily via gavage for 5 days starting from 5 days post-infection and measured 8 days post-infection by light microscopic method relative to control. The arrangement: scale not given: the % may be the effect or the level left. Format: functional. The method, boiled down:
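Male Swiss Webster mice (18-20 g, six per group) were infected i.p. with 10⁴ Y-strain bloodstream trypomastigotes. Treatment began at 5 dpi, only in mice with detectable parasitemia. Dosing was 25 mg/kg b.i.d. by oral gavage for 5 days, using a 2.0 mg/mL formulation in 10% EtOH, 0.1 M citrate pH 3.02. Parasites in 5 μL tail-vein blood were counted microscopically up to 30 dpi, against vehicle-treated infected mice.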

The subject of series [14] is Trypanosoma cruzi. Briefly: In vivo antitrypanosomal activity against Trypanosoma cruzi Y trypomastigotes infected in Swiss mouse assessed as mouse survival at 25 mg/kg, po administered twice daily via gavage for 5 days starting from 5 days post-infection and measured daily up to 40 days post-infection. Format: functional, organism-based. The method, boiled down: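 Male Swiss Webster mice (18-20 g, 4-5 weeks) infected i.p. with 10⁴ Y-strain bloodstream trypomastigotes; six per group. Oral gavage from 5 dpi for 5 consecutive days: test compound at 25 mg/kg b.i.d. (2.0 mg/mL in 10% EtOH, 0.1 M citrate pH 3.02), benznidazole at 100 mg/kg s.i.d. Parasites counted in 5 μL tail blood to 30 dpi; mortality followed daily to 40 dpi.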

The subject of series [15] is Trypanosoma cruzi. Description: In vivo antitrypanosomal activity against Trypanosoma cruzi Y trypomastigotes infected in Swiss mouse assessed as reduction in parasitemia at 25 mg/kg, po administered twice daily for 5 days with 2 days interval for 3 cycles and measured up to 30 days post-infection by light microscopy. Format: functional, organism-based. The essentials: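 Male Swiss Webster mice infected i.p. with 10⁴ Y-strain bloodstream trypomastigotes; six per group. Oral gavage from 5 dpi for 15 days (three 5-day rounds, 2 days off): test compound 25 mg/kg b.i.d., benznidazole 100 mg/kg s.i.d. Parasites counted in 5 μL tail blood to 30 dpi; mortality followed to 53 dpi.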

A short description of series [16]: Toxicity in Swiss Webster mouse infected with Trypanosoma cruzi Y trypomastigotes assessed as body weight loss at 25 mg/kg, po administered twice daily for 5 days with 2 days interval for 3 cycles. Format: organism-based. The note with it: in vivo. The method, boiled down:
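Y-strain-infected male Swiss Webster mice were dosed orally for 15 days (three rounds of 5 days, 2 drug-free days between) starting at 5 dpi. Regimens were 25 mg/kg b.i.d. or benznidazole 100 mg/kg s.i.d. Weight loss was recorded as a sign of toxicity, with mortality checked daily up to 53 dpi. There were six mice per group.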

Series [17] has as its system Trypanosoma cruzi. Description: In vivo antitrypanosomal activity against Trypanosoma cruzi Y trypomastigotes infected in Swiss mouse assessed as reduction in parasitemia at 25 mg/kg, po administered twice daily for 5 days with 2 days interval for 3 cycles in presence of cyclophosphamide by light microscopy. Format: functional, organism-based. The essentials:
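Infected mice were dosed orally at 25 mg/kg b.i.d. from 5 dpi, either for 5 days or for 15 days (3 × 5 days, 2 days apart). Mice with negative parasitemia up to 30 days post-treatment then received cyclophosphamide i.p. at 50 mg/kg/day. This was given in three cycles of 4 days, each followed by 3 drug-free days. Tail-vein blood parasitemia was then read by light microscopy.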

`Nc1ccnc2c1c(I)cn2[C@@H]1O[C@H](CO)[C@@H](O)[C@H]1O`: the remaining at 0 min, 5 µM (in [1]; in [4]; in [7]; at Cytochrome P450 [9]) was 100% each time. For the same compound, the remaining at 0.25 h, 5 µM in [2] was 102%; in series [5] it was 97%; at Cytochrome P450 [10], 99%. The remaining at 1 h, 5 µM in series [3] came to 101%; in [6], 94%; in series [12] it was 100%. The remaining at 0.5 h, 5 µM turned out to be 96% in [8] and 99% in series [11]. Also, the results for the Activity (in the series on Trypanosoma cruzi [13]; in [16]) were 95% and “Non-Toxic”, respectively. The result in the series with Trypanosoma cruzi [14] and with Trypanosoma cruzi [15] was Active. The outcome in the series on Trypanosoma cruzi [17] was inactive.
